Experiments:
MCF7 [1] = experiment: In vitro effect on 5-formyltetrahydrofolate (5-CHO-THF) in MCF-7 cells at 1 uM(control= 0.1); Folate pools; assay type: functional, Homo sapiens
MCF7 [2] = experiment: In vitro effect on 10-formyltetrahydrofolate (10-CHO-THF) in MCF-7 cells at 1 uM(control= 1.7); Folate pools; assay type: functional, Homo sapiens
MCF7 [3] = experiment: In vitro effect on 10-formyldihydrofolate (10-CHO-DHF) in MCF-7 cells at 1 uM(control= 0.2); Folate pools; assay type: functional, Homo sapiens
MCF7 [4] = experiment: In vitro effect on 5-methyltetrahydrofolate (5-CH3-THF) in MCF-7 cells at 1 uM(control= 0.7); Folate pools; assay type: functional, Homo sapiens
MCF7 [5] = experiment: In vitro effect on folic acid (FA) in MCF-7 cells at 1 uM(control= 0.0); Folate pools; assay type: functional, Homo sapiens
MCF7 [6] = experiment: In vitro effect on 10-formylfolic acid (10-CHO-FA) in MCF-7 cells at 1 uM(control= 0.1); Folate pools; assay type: functional, Homo sapiens
MCF7 [7] = experiment: In vitro effect on tetrahydrofolate (THF) in MCF-7 cells at 1 uM(control= 1.0); Folate pools; assay type: functional, Homo sapiens
MCF7 [8] = experiment: In vitro effect on dihydrofolate (DHF) in MCF-7 cells at 1 uM(control= 0.2); Folate pools; assay type: functional, Homo sapiens
MCF7 [9] = experiment: In vitro effect on total folates in MCF-7 cells at 1 uM(control= 4.0); Folate pools; assay type: functional, Homo sapiens
MCF7 [10] = experiment: In vitro effect on total folates in MCF-7 cells at 50 uM (control= 4.0); Folate pools; assay type: functional, Homo sapiens
MCF7 [11] = experiment: In vitro effect on tetrahydrofolate (THF) in MCF-7 cells at 100 uM(control= 1.0); Folate pools; assay type: functional, Homo sapiens
MCF7 [12] = experiment: In vitro effect on 10-formylfolic acid (10-CHO-FA) in MCF-7 cells at 50 uM(control= 0.1); Folate pools; assay type: functional, Homo sapiens
MCF7 [13] = experiment: In vitro effect on 5-formyltetrahydrofolate (5-CHO-THF) in MCF-7 cells at 100 uM (control= 0.1); Folate pools; assay type: functional, Homo sapiens
MCF7 [14] = experiment: In vitro effect on 10-formylfolic acid (10-CHO-FA) in MCF-7 cells at 100 uM(control= 0.1); Folate pools; assay type: functional, Homo sapiens
MCF7 [15] = experiment: In vitro effect on folic acid (FA) in MCF-7 cells at 100 uM (control= 0.0); Folate pools; assay type: functional, Homo sapiens
MCF7 [16] = experiment: In vitro effect on 5-formyltetrahydrofolate (5-CHO-THF) in MCF-7 cells at 50 uM(control=0.1); Folate pools; assay type: functional, Homo sapiens
MCF7 [17] = experiment: In vitro effect on total folates in MCF-7 cells at 100 uM(control= 4.0); Folate pools; assay type: functional, Homo sapiens
MCF7 [18] = experiment: In vitro effect on 10-formyldihydrofolate (10-CHO-DHF) in MCF-7 cells at 100 uM (control= 0.2); Folate pools; assay type: functional, Homo sapiens
MCF7 [19] = experiment: In vitro effect on 10-formyltetrahydrofolate (10-CHO-THF) in MCF-7 cells at 50 uM (control= 1.7); Folate pools; assay type: functional, Homo sapiens
MCF7 [20] = experiment: In vitro effect on dihydrofolate (DHF) in MCF-7 cells at 100 uM (control= 0.2); Folate pools; assay type: functional, Homo sapiens
Thymidylate synthase = Thymidylate synthase (Homo sapiens, UniProt P04818); experiment: Compound was evaluated for the inhibition of thymidylate synthase obtained from human; conditions: read-out: I50
Summary of the method: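 Human thymidylate synthase came from an SV40-transformed fibroblast line, cloned and expressed in E. coli, and purified to homogeneity by affinity chromatography. Activity was measured by the ³H-release method.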

MCF7 [21] = experiment: In vitro effect on 5-methyltetrahydrofolate (5-CH3-THF) in MCF-7 cells at 50 uM(control=0.7); Folate pools; assay type: functional, Homo sapiens
MCF7 [22] = experiment: In vitro effect on 10-formyldihydrofolate (10-CHO-DHF) in MCF-7 cells at 50 uM (control= 0.2); Folate pools; assay type: functional, Homo sapiens
[23] = biological target: Bifunctional purine biosynthesis protein ATIC (Homo sapiens) (UniProt P31939); experiment: Compound was evaluated for the inhibition of 5-aminoimidazole-4-carboxamide ribonucleotide transformylase obtained from human at 100 uM
Summary of the method: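 AICAR transformylase partially purified from human MOLT-4 cells by a modified literature procedure. Activity was followed with a continuous spectrophotometric assay.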

Dihydrofolate reductase = biological target: T1, Dihydrofolate reductase (Homo sapiens, UniProt P00374); experiment: Compound was evaluated for the inhibition of dihydrofolate reductase obtained from human; conditions: read-out: I50
T1 sequence (P00374 whole entry): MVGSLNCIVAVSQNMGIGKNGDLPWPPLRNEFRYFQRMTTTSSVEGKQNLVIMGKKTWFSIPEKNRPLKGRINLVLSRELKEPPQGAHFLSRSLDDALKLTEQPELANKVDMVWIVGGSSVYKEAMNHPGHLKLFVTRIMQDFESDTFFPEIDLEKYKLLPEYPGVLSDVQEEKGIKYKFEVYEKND

MCF7 [24] = experiment: In vitro effect on tetrahydrofolate (THF) in MCF-7 cells at 50 uM (control=1.0); Folate pools; assay type: functional, Homo sapiens
MCF7 [25] = experiment: In vitro effect on 5-methyltetrahydrofolate (5-CH3-THF) in MCF-7 cells at 100 uM (control= 0.7); Folate pools; assay type: functional, Homo sapiens
MCF7 [26] = experiment: In vitro effect on dihydrofolate (DHF) in MCF-7 cells at 50 uM (control=0.2); Folate pools; assay type: functional, Homo sapiens
MCF7 [27] = experiment: In vitro effect on folic acid (FA) in MCF-7 cells at 50 uM (control= 0.0); Folate pools; assay type: functional, Homo sapiens
MCF7 [28] = experiment: In vitro effect on 10-formyltetrahydrofolate (10-CHO-THF) in MCF-7 cells at 100 uM (control= 1.7); Folate pools; assay type: functional, Homo sapiens

Chain of Thymidylate synthase (P04818 whole entry): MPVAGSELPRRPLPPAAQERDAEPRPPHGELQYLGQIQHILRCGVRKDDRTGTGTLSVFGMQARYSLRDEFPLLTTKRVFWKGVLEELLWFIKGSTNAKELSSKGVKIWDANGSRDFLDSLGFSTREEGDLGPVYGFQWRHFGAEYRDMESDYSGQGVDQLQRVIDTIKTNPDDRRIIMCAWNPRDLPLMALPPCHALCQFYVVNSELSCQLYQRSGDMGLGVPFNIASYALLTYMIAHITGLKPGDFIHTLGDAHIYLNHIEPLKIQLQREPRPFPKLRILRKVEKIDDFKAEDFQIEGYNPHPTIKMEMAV
Chain of Bifunctional purine biosynthesis protein ATIC (Homo sapiens) (P31939 whole entry, looked up): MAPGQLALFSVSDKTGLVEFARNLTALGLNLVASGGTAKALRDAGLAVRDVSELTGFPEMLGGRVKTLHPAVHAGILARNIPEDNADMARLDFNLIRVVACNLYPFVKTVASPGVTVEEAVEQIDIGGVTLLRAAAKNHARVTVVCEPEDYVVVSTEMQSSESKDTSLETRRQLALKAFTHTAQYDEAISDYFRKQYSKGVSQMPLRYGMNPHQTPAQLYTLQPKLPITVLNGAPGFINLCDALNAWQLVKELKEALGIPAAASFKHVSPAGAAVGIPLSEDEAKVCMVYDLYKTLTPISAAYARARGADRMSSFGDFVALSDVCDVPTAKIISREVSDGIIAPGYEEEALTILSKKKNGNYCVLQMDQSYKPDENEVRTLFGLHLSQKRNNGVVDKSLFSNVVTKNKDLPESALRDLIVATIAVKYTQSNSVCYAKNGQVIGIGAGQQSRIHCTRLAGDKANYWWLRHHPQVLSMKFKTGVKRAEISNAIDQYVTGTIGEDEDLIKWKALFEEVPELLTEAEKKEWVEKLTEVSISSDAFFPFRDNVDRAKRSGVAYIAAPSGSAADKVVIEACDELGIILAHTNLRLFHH

## CN(Cc1cnc2nc(N)nc(N)c2n1)c1ccc(C(=O)N[C@@H](CCC(=O)O)C(=O)O)cc1 [METHOTREXATE]
MCF7 [1]
  Activity: 0.1 pM (10e6*cells)-1
MCF7 [2]
  Activity: 0.8 pM (10e6*cells)-1
MCF7 [3]
  Activity: 0.6 pM (10e6*cells)-1
MCF7 [4]
  Activity: 0.1 pM (10e6*cells)-1
MCF7 [5]
  Activity: 0.1 pM (10e6*cells)-1
MCF7 [6]
  Activity: 0.3 pM (10e6*cells)-1
MCF7 [7]
  Activity: 0.4 pM (10e6*cells)-1
MCF7 [8]
  Activity: 1.6 pM (10e6*cells)-1
MCF7 [9]
  Activity: 4.1 pM (10e6*cells)-1

## NCCCC(NC(=O)c1ccc(NCC2CNc3nc(N)nc(O)c3C2)cc1)C(=O)O (stereo not given)
MCF7 [10]
  Activity: 4.1 pM (10e6*cells)-1
MCF7 [11]
  Activity: 0.9 pM (10e6*cells)-1
MCF7 [12]
  Activity: 0.2 pM (10e6*cells)-1
MCF7 [13]
  Activity: 0.1 pM (10e6*cells)-1
MCF7 [14]
  Activity: 0.1 pM (10e6*cells)-1
MCF7 [15]
  Activity: 0 pM (10e6*cells)-1
MCF7 [16]
  Activity: 0.2 pM (10e6*cells)-1
MCF7 [17]
  Activity: 3.9 pM (10e6*cells)-1
MCF7 [18]
  Activity: 0.3 pM (10e6*cells)-1
MCF7 [19]
  Activity: 1.8 pM (10e6*cells)-1
MCF7 [20]
  Activity: 0.2 pM (10e6*cells)-1
Thymidylate synthase
  IC50: 470 µM
MCF7 [21]
  Activity: 0.6 pM (10e6*cells)-1
MCF7 [22]
  Activity: 0.3 pM (10e6*cells)-1
[23]
  inhibition: 16%
Dihydrofolate reductase
  IC50: 2 µM
MCF7 [24]
  Activity: 1 pM (10e6*cells)-1
MCF7 [25]
  Activity: 0.6 pM (10e6*cells)-1
MCF7 [26]
  Activity: 0.2 pM (10e6*cells)-1
MCF7 [27]
  Activity: 0 pM (10e6*cells)-1
MCF7 [28]
  Activity: 1.7 pM (10e6*cells)-1

— ChEMBL document CHEMBL1126177, “Synthesis and biological evaluation of N alpha-(5-deaza-5,6,7,8-tetrahydropteroyl)-L-ornithine” (J Med Chem, 1992)
